Screening results (PubChem)
CXCR6 inh: CXCR6 receptor inhibitors, primary screen, cell-based, beta-arrestin, luminescence, CHO-K1 PathHunter, 1536-well | C-X-C chemokine receptor type 6 (Homo sapiens), O00574 | inhibition, % at 20 µM | 360,000 tested, 0.36% active | AID 602244, 2012; in the data active means inhibition above about 34%, passing the limit was not always enough;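 further: antagonist mode with CXCL16 agonist at 10 nM final; 0% = 10 nM CXCL16 with DMSO and 100% = unstimulated wells without agonist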
CCR6 antagonist: CCR6 receptor antagonists, primary screen, cell-based, CHO-K1, luminescence, beta-arrestin, uHTS | CHO-K1 CCR6 PathHunter beta-arrestin, CCL20-stimulated | inhibition, % at 20 µM | 340,000 tested, 0.49% active;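 active means compounds whose inhibition of the agonist-driven luminescence signal at 20 µM reaches about 50%, limit read from the data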;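 further: cells stimulated with CCL20 at 14 nM final; plate controls were DMSO with CCL20 for no effect and DMSO without agonist for full effect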
Target sequence (P51684 whole entry, looked up): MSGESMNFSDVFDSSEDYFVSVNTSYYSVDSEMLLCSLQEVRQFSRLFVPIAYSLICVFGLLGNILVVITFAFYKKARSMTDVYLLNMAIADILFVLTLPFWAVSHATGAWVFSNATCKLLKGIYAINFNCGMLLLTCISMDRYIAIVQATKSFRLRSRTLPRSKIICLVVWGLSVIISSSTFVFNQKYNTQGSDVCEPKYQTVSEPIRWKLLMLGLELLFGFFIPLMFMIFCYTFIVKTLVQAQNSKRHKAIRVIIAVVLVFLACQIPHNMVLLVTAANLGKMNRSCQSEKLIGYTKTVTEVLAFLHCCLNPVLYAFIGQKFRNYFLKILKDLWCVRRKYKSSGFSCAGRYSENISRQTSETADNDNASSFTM
APJ antagonist: antagonists of human apelin receptor APJ, primary screen, CHO-K1 cells, beta-arrestin complementation, luminescence; P35414; 330,000 tested, 0.32% active; inhibition, % at 20 µM;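 active means inhibition above about 40% at 20 µM, limit read from the data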;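 further: cells challenged with 10 nM apelin-13 agonist together with compound; plate controls were apelin-13 plus DMSO wells for no effect and DMSO wells lacking apelin-13 for full effect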
EBI2 antag: EBI2 receptor antagonists, beta-arrestin recruitment, primary screen, cell-based, luminescence, 7a,25-OHC stimulation, uHTS. G-protein coupled receptor 183 (Homo sapiens), P32249. 7a,25-OHC stimulated. inhibition, % at 5 µM. 360,000 tested, 0.81% active. AID 651636, 2012; in the data active means inhibition above about 38%;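 further: enzyme fragment complementation signal reports receptor beta-arrestin coupling in cells; 0% = agonist plus DMSO wells and 100% = wells without agonist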
APJ agonist: agonists of human apelin receptor APJ, primary screen, CHO-K1 cells, PathHunter beta-arrestin, luminescence; 0% DMSO wells, 100% apelin; activation, % at 20 µM; AID 2520, 2010; 330,000 tested, 0.11% active;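 active means activation more than six SD over the plate average, tested at 20 µM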;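 further: 0% = DMSO alone and 100% = apelin-13 at 10 nM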
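Assay system – PathHunter CHO-K1 APJ (AGTRL-1) beta-arrestin reporter cells · Compound – one dose, 20 µM compound, 1% DMSO · Timing – compound 90 min 25 °C, reagent 1 h · Measured by – luminescence from split beta-galactosidase complementation, Galacton Star/Emerald II substrate · Measure – beta-arrestin recruitment to APJ as agonist activity, luminescent signal · Benchmarks – DMSO vs Apelin-13 10 nM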
EBI2 antag conf: EBI2 antagonist hit retest, beta-arrestin, confirmation, cell-based, single concentration, luminescence, 7a,25-OHC stimulation. shares compounds with EBI2 antag. 7a,25-OHC antagonism. inhibition, % at 5 µM. 2,400 tested, 29% active. AID 651997, 2013;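 active means inhibition of at least 50%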
EBI2 ag: EBI2 agonist activity of antagonist hits, confirmation, counter-screen for EBI2 antagonist project, cell-based, single concentration, agonist mode, luminescence | activation, % at 5 µM | EBI2-expressing cells, 60 min; 0% vehicle, 100% 7α,25-dihydroxycholesterol control | 2,400 tested, under 10 active | shares compounds with EBI2 antag;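 active means activation of at least 50%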
bGal cs: E. coli beta-galactosidase enzyme inhibition, confirmation, counter-screen for EBI2 antagonist project, biochemical, luminescence, single concentration; inhibition, % at 5 µM; AID 652176, 2013; 2,400 tested, 1% active; purified beta-galactosidase, luminescent Galacton Star, 15 min; shares compounds with EBI2 antag;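 active means replicate-average signal at least 3 plate SD below neutral wells, shown as high inhibition, flagging enzyme-inhibiting false positives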;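 further: 0% = DMSO wells with enzyme and 100% = wells lacking enzyme; higher means stronger loss of beta-gal luminescence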
The depositor's hits bear a star. Sampled rows, rich in hits. Any-hit rate of the full collection: about 1.5%.

Screening CCn1c(-c2cc3c(C(F)(F)F)nn(C)c3s2)n[nH]c1=S returned CXCR6 inh 9.0, CCR6 antagonist 11.4, APJ antagonist 18.3, EBI2 antag -2.5 and APJ agonist -1.1.
Cc1nn(-c2nc3ccccc3[nH]2)c(=O)c2ccccc12 was read as CXCR6 inh 6.6, CCR6 antagonist 3.2 and EBI2 antag 1.9.
COc1ccc(CNC(=O)N2CCN(c3ccccc3)CC2)cc1 was read as CXCR6 inh 4.6, CCR6 antagonist 10.7, APJ antagonist 16.3, EBI2 antag -7.1 and APJ agonist -0.8.
`O=C(NCC1CCCCC1)C12CN(Cc3ccccc3)CC1C(c1cccc([N+](=O)[O-])c1)=NO2` (configuration not stated) gave CXCR6 inh 11.3, CCR6 antagonist 21.8, APJ antagonist -37.2, EBI2 antag 7.8 and APJ agonist -5.5.
Screening CC(C)C[C@H]1CNC(=S)N1C[C@H]1CCCN1C[C@H](CC(C)C)N1C[C@H](Cc2ccc(O)cc2)N(CC2CCCCC2)C1=S returned CXCR6 inh 11.4, EBI2 antag 61.1*, EBI2 antag conf 7.6, EBI2 ag -0.8 and bGal cs -6.7.
CC(=O)c1cccc(Nc2nc(-c3sc(C)nc3C)cs2)c1 was read as CXCR6 inh 1.6, CCR6 antagonist -2.2, APJ antagonist 1.8, EBI2 antag 51.7*, APJ agonist -1.3, EBI2 antag conf 37.8, EBI2 ag -1.0 and bGal cs -11.0.
